{"source": "ChEMBL document CHEMBL3627690", "about": "“Scaffold-Hopping and Structure-Based Discovery of Potent, Selective, And Brain Penetrant N-(1H-Pyrazol-3-yl)pyridin-2-amine Inhibitors of Dual Leucine Zipper Kinase (DLK, MAP3K12)” (J Med Chem, 2015)", "key": {"human MDR1": {"tested_on": "human MDR1", "assay": "Permeability across apical to basolateral side in MDCK cells transfected with human MDR1 at 5 uM by LC-MS/MS analysis", "details": "dog"}, "[1]": {"assay": "Ratio of unbound AUC in brain to plasma of […] rat at 0.4 or 1 mg/kg, iv and 1 or 5 mg/kg, po", "type": "ADME, organism-based", "procedure,_shortened": "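Rat PK: iv dosing at 0.4 or 1 mg/kg as a 60% PEG solution and oral dosing at 1 or 5 mg/kg as an aqueous suspension in 1% methylcellulose. The ratio is unbound brain AUC over unbound plasma AUC. Unbound clearance was taken as CL/fu, where fu is the fraction unbound in plasma.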"}, "Rattus norvegicus [2]": {"tested_on": "Rattus norvegicus", "assay": "Free clearance in […] rat at 0.4 or 1 mg/kg, iv and 1 or 5 mg/kg, po", "type": "ADME, organism-based", "details": "in vivo", "procedure,_shortened": "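Rat PK used iv dosing at 0.4 or 1 mg/kg in 60% PEG solution and po dosing at 1 or 5 mg/kg as an aqueous 1% methylcellulose suspension. Free clearance is CL/fu, where fu is the fraction unbound in plasma.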"}, "[3]": {"assay": "Volume of distribution at steady state in […] rat at 0.4 or 1 mg/kg, iv and 1 or 5 mg/kg, po", "type": "ADME, organism-based", "details": "in vivo, read-out: Vdss", "procedure,_shortened": "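Rat PK: iv dosing at 0.4 or 1 mg/kg as a 60% PEG solution, po dosing at 1 or 5 mg/kg as an aqueous suspension with 1% methylcellulose.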"}, "[4]": {"target": "Mitogen-activated protein kinase 14 (Homo sapiens) (UniProt Q16539)", "sequence (Q16539 whole entry)": "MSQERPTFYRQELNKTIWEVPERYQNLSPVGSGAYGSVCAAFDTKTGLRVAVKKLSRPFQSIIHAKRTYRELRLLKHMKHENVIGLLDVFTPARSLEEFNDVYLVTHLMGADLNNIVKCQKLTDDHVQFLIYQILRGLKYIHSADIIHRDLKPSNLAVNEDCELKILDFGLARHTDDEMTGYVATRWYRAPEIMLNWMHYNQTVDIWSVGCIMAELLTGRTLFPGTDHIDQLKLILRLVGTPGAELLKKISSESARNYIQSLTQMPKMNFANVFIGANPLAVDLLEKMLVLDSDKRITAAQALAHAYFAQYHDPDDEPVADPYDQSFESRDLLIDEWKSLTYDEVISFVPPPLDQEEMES", "assay": "Inhibition of p38alpha (unknown origin) at 1 uM by FRET method", "procedure,_shortened": "(§1)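 Single-point screen at 1 uM against a panel of 58 representative kinases. Readout was labeled-peptide phosphorylation by FRET (Z′-LYTE), using the vendor's protocols.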"}, "[5]": {"target": "Rho-associated protein kinase 1 (Homo sapiens) (UniProt Q13464)", "sequence (Q13464 2-1354 limits assumed)": "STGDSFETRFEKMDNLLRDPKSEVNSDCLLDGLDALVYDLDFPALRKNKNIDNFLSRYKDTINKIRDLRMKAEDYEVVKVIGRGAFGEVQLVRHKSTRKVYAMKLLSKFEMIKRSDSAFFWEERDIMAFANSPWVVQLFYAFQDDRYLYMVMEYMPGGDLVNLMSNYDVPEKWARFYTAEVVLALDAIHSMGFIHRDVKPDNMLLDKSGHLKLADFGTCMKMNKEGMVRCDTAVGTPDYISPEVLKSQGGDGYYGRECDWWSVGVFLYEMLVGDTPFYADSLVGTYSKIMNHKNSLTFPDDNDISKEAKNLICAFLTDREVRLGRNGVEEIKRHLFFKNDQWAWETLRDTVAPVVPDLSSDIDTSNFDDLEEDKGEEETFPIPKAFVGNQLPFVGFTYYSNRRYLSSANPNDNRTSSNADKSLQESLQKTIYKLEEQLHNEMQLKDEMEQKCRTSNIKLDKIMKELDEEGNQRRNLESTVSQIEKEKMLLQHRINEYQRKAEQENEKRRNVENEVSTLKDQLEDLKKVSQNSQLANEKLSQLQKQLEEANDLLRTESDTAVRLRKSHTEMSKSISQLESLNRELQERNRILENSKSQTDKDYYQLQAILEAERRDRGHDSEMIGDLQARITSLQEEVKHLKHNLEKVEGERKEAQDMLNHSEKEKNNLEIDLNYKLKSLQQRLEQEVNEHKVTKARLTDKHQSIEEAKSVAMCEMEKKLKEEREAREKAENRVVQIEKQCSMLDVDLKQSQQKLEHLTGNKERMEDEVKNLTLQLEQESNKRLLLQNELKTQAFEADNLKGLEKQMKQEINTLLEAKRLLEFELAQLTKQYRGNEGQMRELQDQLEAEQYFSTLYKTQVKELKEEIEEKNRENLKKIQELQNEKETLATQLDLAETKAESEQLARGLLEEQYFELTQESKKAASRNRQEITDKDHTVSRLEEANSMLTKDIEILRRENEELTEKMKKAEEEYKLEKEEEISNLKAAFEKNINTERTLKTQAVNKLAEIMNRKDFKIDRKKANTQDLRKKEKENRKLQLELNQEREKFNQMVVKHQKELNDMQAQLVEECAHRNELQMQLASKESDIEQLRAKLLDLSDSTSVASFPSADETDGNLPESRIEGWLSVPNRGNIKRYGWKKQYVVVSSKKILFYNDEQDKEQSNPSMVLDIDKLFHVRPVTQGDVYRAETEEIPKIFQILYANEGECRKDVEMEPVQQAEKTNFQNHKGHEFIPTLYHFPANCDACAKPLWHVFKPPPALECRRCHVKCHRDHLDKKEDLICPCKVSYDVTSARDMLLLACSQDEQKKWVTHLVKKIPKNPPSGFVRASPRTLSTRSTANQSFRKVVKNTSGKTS", "assay": "Inhibition of ROCK1 (unknown origin) at 1 uM by FRET method", "procedure,_shortened": "as §1"}, "[6]": {"target": "Tyrosine-protein kinase SYK (Homo sapiens) (UniProt P43405)", "assay": "Inhibition of Syk (unknown origin) at 1 uM by FRET method", "procedure,_shortened": "as §1"}, "[7]": {"target": "Non-receptor tyrosine-protein kinase TYK2 (Homo sapiens) (UniProt P29597)", "assay": "Inhibition of TYK2 (unknown origin) at 1 uM by FRET method", "procedure,_shortened": "as §1"}, "[8]": {"target": "Tyrosine-protein kinase BTK (Homo sapiens) (UniProt Q06187)", "sequence (Q06187 whole entry)": "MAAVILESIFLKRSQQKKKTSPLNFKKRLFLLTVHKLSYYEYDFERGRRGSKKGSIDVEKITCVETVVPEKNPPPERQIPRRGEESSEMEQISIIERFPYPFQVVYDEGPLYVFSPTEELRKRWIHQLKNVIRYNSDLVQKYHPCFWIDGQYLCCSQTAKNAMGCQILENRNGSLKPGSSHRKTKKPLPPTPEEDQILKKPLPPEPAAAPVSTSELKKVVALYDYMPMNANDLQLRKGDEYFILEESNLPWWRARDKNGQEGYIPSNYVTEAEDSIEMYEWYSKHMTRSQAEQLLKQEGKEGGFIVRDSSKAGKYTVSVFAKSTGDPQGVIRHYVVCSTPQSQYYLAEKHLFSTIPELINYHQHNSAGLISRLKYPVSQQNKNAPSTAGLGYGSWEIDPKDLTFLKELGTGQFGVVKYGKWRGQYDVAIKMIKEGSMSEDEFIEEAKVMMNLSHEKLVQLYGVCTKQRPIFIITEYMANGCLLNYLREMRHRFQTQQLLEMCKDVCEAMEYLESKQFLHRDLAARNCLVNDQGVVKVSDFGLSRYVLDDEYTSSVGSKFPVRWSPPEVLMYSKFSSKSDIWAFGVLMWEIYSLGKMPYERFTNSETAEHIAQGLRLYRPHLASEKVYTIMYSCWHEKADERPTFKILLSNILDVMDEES", "assay": "Inhibition of BTK (unknown origin) at 1 uM by FRET method", "procedure,_shortened": "(§2)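 SelectScreen panel of 58 kinases, each tested at a single 1 µM compound concentration. Read-out was Z′-LYTE FRET of labeled peptide phosphorylation, run by the vendor's protocols, reported as percent inhibition.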"}, "[9]": {"target": "Cyclin-dependent kinase 1/cyclin B1 (Homo sapiens) (UniProt P06493+P14635)", "sequence (P06493 whole entry, looked up)": "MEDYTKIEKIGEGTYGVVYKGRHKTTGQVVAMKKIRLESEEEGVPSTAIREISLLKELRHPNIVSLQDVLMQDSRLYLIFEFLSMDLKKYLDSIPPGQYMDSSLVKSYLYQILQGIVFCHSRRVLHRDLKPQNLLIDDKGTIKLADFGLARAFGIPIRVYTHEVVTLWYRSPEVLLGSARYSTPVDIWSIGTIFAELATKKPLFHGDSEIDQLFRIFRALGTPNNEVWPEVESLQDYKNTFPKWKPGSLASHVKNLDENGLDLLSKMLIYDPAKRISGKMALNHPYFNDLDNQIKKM", "sequence (P14635 whole entry, looked up)": "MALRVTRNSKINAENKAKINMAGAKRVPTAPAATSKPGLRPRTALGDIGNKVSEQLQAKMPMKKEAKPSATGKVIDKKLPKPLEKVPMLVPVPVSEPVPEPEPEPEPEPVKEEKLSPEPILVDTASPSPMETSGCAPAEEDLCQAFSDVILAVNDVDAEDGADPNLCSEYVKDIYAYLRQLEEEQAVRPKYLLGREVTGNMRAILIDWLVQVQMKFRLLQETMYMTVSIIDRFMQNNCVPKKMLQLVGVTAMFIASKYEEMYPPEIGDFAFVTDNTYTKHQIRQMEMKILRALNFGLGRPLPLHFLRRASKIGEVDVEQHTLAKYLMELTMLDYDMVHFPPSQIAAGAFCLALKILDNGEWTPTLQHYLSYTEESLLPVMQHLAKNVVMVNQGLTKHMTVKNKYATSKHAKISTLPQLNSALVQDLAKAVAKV", "assay": "Inhibition of CDK1/cyclinB (unknown origin) at 1 uM by FRET method", "type": "protein-complex assay", "procedure,_shortened": "as §2"}, "[10]": {"target": "Myotonin-protein kinase (Homo sapiens) (UniProt Q09013)", "sequence (Q09013 whole entry)": "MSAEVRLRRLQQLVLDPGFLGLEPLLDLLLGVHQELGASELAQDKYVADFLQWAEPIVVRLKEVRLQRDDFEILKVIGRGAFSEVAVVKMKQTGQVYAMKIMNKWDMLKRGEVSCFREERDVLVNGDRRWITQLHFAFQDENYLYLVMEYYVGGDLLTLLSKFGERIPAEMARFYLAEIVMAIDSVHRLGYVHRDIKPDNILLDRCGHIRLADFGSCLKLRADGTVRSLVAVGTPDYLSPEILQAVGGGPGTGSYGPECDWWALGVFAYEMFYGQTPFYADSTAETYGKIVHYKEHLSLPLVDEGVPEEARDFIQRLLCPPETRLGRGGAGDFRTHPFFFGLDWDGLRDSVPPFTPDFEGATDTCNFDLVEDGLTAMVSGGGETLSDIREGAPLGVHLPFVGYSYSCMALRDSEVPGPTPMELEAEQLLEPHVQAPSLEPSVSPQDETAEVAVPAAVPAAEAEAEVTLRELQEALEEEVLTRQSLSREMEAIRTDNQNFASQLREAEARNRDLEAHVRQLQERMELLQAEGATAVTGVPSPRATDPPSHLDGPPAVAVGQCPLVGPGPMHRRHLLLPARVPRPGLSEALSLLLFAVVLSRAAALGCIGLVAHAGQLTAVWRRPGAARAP", "assay": "Inhibition of DMPK (unknown origin) at 1 uM by FRET method", "procedure,_shortened": "as §2"}, "[11]": {"target": "Mitogen-activated protein kinase 3 (Homo sapiens) (UniProt P27361)", "sequence (P27361 whole entry)": "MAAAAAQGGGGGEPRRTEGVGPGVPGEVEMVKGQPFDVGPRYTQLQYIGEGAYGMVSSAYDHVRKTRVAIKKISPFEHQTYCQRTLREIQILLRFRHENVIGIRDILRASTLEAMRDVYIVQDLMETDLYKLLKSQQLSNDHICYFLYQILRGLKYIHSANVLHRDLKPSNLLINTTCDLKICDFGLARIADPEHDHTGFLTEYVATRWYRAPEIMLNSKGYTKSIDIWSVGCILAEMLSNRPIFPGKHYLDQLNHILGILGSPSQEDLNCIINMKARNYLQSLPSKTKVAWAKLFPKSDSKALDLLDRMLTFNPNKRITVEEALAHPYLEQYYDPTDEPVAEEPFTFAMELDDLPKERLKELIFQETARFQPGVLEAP", "assay": "Inhibition of ERK1 (unknown origin) at 1 uM by FRET method", "procedure,_shortened": "as §2"}, "[12]": {"target": "Glycogen synthase kinase-3 beta (Homo sapiens, UniProt P49841)", "sequence (P49841 whole entry, looked up)": "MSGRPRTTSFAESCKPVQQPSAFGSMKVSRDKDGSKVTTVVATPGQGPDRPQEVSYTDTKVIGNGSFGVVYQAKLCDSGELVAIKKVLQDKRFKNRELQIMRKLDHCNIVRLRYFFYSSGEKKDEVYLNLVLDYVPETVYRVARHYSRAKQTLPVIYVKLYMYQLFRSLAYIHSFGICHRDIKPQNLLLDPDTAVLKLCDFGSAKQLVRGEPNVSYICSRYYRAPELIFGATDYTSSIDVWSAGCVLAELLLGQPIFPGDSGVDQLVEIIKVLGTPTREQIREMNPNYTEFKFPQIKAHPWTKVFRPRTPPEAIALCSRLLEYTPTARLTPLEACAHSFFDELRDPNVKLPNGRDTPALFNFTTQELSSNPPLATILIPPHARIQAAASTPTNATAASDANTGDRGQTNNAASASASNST", "assay": "Inhibition of GSK3beta (unknown origin) at 1 uM by FRET method", "procedure,_shortened": "as §2"}, "[13]": {"target": "Insulin-like growth factor 1 receptor (Homo sapiens) (UniProt P08069)", "assay": "Inhibition of IGF1R (unknown origin) at 1 uM by FRET method", "procedure,_shortened": "as §2"}, "[14]": {"target": "Vascular endothelial growth factor receptor 2 (Homo sapiens) (UniProt P35968)", "assay": "Inhibition of KDR (unknown origin) at 1 uM by FRET method", "procedure,_shortened": "as §2"}, "[15]": {"target": "Mitogen-activated protein kinase kinase kinase kinase 4 (Homo sapiens) (UniProt O95819)", "assay": "Inhibition of MAP4K4 (unknown origin) at 1 uM by FRET method", "procedure,_shortened": "as §2"}, "[16]": {"target": "Macrophage colony-stimulating factor 1 receptor (Homo sapiens, UniProt P07333)", "assay": "Inhibition of CSF1R (unknown origin) by FRET method"}, "[17]": {"target": "Receptor-type tyrosine-protein kinase FLT3 (Homo sapiens, UniProt P36888)", "assay": "Inhibition of Flt3 (unknown origin) by FRET method"}, "[18]": {"target": "Dual specificity mitogen-activated protein kinase kinase 4 (Homo sapiens, UniProt P45985)", "sequence (P45985 whole entry)": "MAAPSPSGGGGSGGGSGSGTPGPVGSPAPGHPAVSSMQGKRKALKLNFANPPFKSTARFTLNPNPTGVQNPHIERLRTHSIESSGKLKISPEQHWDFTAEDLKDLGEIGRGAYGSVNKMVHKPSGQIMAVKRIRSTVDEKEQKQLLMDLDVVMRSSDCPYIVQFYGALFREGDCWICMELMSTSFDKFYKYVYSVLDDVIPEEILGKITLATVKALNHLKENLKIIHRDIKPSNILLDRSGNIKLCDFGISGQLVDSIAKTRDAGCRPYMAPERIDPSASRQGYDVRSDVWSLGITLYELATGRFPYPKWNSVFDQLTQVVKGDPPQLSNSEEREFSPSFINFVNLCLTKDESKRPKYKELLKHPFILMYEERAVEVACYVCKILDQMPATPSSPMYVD", "assay": "Inhibition of MKK4 (unknown origin) using KFMMTPpYVVTR substrate incubated for 1 hr measured by MpTPpYV probe-based fluorescence polarization assay", "procedure,_shortened": "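MKK4 at 30 nM was incubated with 100 µM KFMMTPpYVVTR peptide, 5 µM ATP and 3.3 nM fluorescent MpTPpYV probe. Buffer was 50 mM HEPES pH 7.5 with 5 mM MgCl2 and 10 mM DTT. Reaction ran 1 h at 23 °C, was stopped with EDTA plus anti-phospho-JNK antibody, and read by FP (ex 633/em 670 nm). Activity was normalized to the positive control.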"}, "[19]": {"target": "Mitogen-activated protein kinase kinase kinase 9 (Homo sapiens, UniProt P80192)", "assay": "Inhibition of MLK1 (unknown origin) by FRET method", "procedure,_shortened": "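Biochemical IC50 determination from a 10-point dose-response in an enzymatic Z′-LYTE assay. Labeled-peptide phosphorylation was read by FRET under the vendor's protocols.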"}, "[20]": {"assay": "Cmax in mouse at 50 mg/kg, po", "type": "ADME, organism-based", "set-up": "dose 50 mg/kg, route oral", "details": "in vivo", "procedure,_shortened": "(§3)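 C57/Bl6 mice were given a single 50 mg/kg oral dose as an MCT suspension. Plasma was sampled over 0–6 h for Cmax, Tmax and AUC0–6h.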"}, "[21]": {"assay": "AUC (0 to 6 h) in mouse at 50 mg/kg, po", "type": "ADME, organism-based", "set-up": "dose 50 mg/kg, time < 6 hr, route oral", "details": "in vivo", "procedure,_shortened": "as §3"}, "Rattus norvegicus [22]": {"tested_on": "Rattus norvegicus", "assay": "Dose normalized free AUC in rat at 0.4 or 1 mg/kg, iv and 1 or 5 mg/kg, po", "details": "in vivo"}}}
{"smiles": "N#Cc1ccnc(Nc2cc(C3CCN(C4COC4)CC3)n(C3CCCC3)n2)c1", "values": [{"measurement": "Papp A→B at 5 µM", "setting": "human MDR1", "value": 8.8, "unit": "×10⁻⁶ cm/s"}, {"measurement": "Kp uu", "setting": "[1]", "value": 0.35}, {"measurement": "CL free", "setting": "Rattus norvegicus [2]", "value": 327, "unit": "mL/min/kg"}, {"measurement": "Vd", "setting": "[3]", "value": 4.4, "unit": "L/kg"}, {"measurement": "inhibition", "setting": "[4]", "value": 14.6, "unit": "%"}, {"measurement": "inhibition", "setting": "[5]", "value": -3, "unit": "%"}, {"measurement": "inhibition", "setting": "[6]", "value": 41.2, "unit": "%"}, {"measurement": "inhibition", "setting": "[7]", "value": 25.6, "unit": "%"}, {"measurement": "inhibition", "setting": "[8]", "value": 32.4, "unit": "%"}, {"measurement": "inhibition", "setting": "[9]", "value": 13.5, "unit": "%"}, {"measurement": "inhibition", "setting": "[10]", "value": 12, "unit": "%"}, {"measurement": "inhibition", "setting": "[11]", "value": 0.6, "unit": "%"}, {"measurement": "inhibition", "setting": "[12]", "value": 58.6, "unit": "%"}, {"measurement": "inhibition", "setting": "[13]", "value": 37, "unit": "%"}, {"measurement": "inhibition", "setting": "[14]", "value": 5.2, "unit": "%"}, {"measurement": "inhibition", "setting": "[15]", "value": 12.1, "unit": "%"}, {"measurement": "IC50", "setting": "[16]", "value": 57, "unit": "nM"}, {"measurement": "IC50", "setting": "[17]", "value": 322, "unit": "nM"}, {"measurement": "IC50", "setting": "[18]", "value": "> 5000", "unit": "nM"}, {"measurement": "IC50", "setting": "[19]", "value": "> 10000", "unit": "nM"}, {"measurement": "Cmax", "setting": "[20]", "value": 5.9, "unit": "µM"}, {"measurement": "AUC(0-t) at 6 h", "setting": "[21]", "value": 15.8, "unit": "µM·h"}, {"measurement": "fAUC/dose", "setting": "Rattus norvegicus [22]", "value": 0.03, "unit": "kg·h/L"}]}
